Assay results published in ChEMBL document CHEMBL1127326, “Antitumor agents. 148. Synthesis and biological evaluation of novel 4 beta-amino derivatives of etoposide with better pharmacological profiles” (1994).

Assays:
RPMI-8226 = experiment: (§1) In vitro anti tumor activity against human tumor leukemia cell lines was determined; assay type: functional
In short: (§2)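 NCI in vitro screen of 54 human tumour lines from eight cancer types. Cells seeded mostly at 20 000/well, preincubated 24 h without drug, then exposed to five 10-fold dilutions for 48 h. Cells fixed in situ, stained with sulforhodamine B, bound dye solubilised and read spectrophotometrically. GI50, TGI (0% growth) and LC50 (-50% growth) were taken from dose-response curves relative to control. Mean-graph midpoints averaged across all lines.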

K562 = experiment: as §1; assay type: functional; in short: as §2
HL-60 = experiment: as §1; assay type: functional; in short: as §2
CCRF-CEM = experiment: as §1; assay type: functional; in short: as §2
SR = experiment: as §1; assay type: functional; in short: as §2
MOLT-4 = experiment: as §1; assay type: functional; in short: as §2
KB [1] = experiment: 50% reduction in the number of KB ATCC cells; assay type: functional; settings: Homo sapiens, read-out: ID50 (the source's name)
In short: (§3)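 KB cells (parental ATCC line and resistant variants) exposed to drug at five concentrations […] for 3 days. ID50 is the concentration giving 50% reduction in cell number, derived from the degree of inhibition at the five concentrations.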

KB [2] = experiment: 50% reduction in the number of KB 7D (topoisomerase II, aMDR) resistant variant; assay type: functional, Homo sapiens; settings: Homo sapiens, KB; read-out: ID50 (the source's name); in short: as §3
IGROV-1 = experiment: (§4) In vitro anti tumor activity against human tumor Ovarian cancer cell lines was determined; assay type: functional; in short: as §2
OVCAR-3 = experiment: as §4; assay type: functional; in short: as §2
OVCAR-8 = experiment: as §4; assay type: functional; in short: as §2
SK-OV-3 = experiment: as §4; assay type: functional; in short: as §2
OVCAR-4 = experiment: as §4; assay type: functional; in short: as §2
786-0 = experiment: (§5) In vitro anti tumor activity against human tumor Renal cancer cell lines was determined; assay type: functional; in short: as §2
SN12C = experiment: as §5; assay type: functional; in short: as §2
RXF 393 = experiment: as §5; assay type: functional; in short: as §2
ACHN = experiment: as §5; assay type: functional; in short: as §2
TK-10 = experiment: as §5; assay type: functional; in short: as §2
CAKI-1 = experiment: as §5; assay type: functional; in short: as §2
UO-31 = experiment: as §5; assay type: functional; in short: as §2
Tumor Cell line [3] = experiment: Drug molar concentration required to inhibit 50% of human tumor cell growth; assay type: functional
In short: (§6)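 NCI panel of 54 human tumor lines from eight cancer types, mostly seeded at 20 000 cells/well. Cells were preincubated 24 h without drug, then exposed to five 10-fold dilutions for 48 h, fixed and stained with sulforhodamine B, and read spectrophotometrically. Versus control, GI50 (50% growth inhibition), TGI (0% growth) and LC50 (−50% growth) were calculated; mean graph midpoints average all lines.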

[4] = test system: Panel (56 tumour cell lines); experiment: In vitro anti tumor activity against human tumor cell lines was determined; assay type: functional; in short: as §2
SNB-78 = experiment: (§7) In vitro anti tumor activity against human CNS cancer cell lines was determined; assay type: functional; in short: as §2
SNB-75 = experiment: as §7; assay type: functional; in short: as §2
SF-268 = experiment: as §7; assay type: functional; in short: as §2
U-251 = experiment: as §7; assay type: functional; in short: as §2
XF498 = experiment: as §7; assay type: functional; in short: as §2
SNB-19 = experiment: as §7; assay type: functional; in short: as §2
SF-539 = experiment: as §7; assay type: functional; in short: as §2
SF-295 = experiment: as §7; assay type: functional; in short: as §2
Tumor Cell line [5] = experiment: Drug concentration required to inhibit total cell growth; assay type: functional, Homo sapiens; settings: read-out: Log TGI (converted); in short: as §6
HOP-92 = experiment: (§8) In vitro anti tumor activity against human non-small cell lung cancer cell lines was determined; assay type: functional; in short: as §2
EKVX = experiment: as §8; assay type: functional; in short: as §2
LXFL 529 = experiment: as §8; assay type: functional; in short: as §2
NCI-H522 = experiment: as §8; assay type: functional; in short: as §2
A549 = experiment: as §8; assay type: functional; in short: as §2
NCI-H460 = experiment: as §8; assay type: functional; in short: as §2
NCI-H226 = experiment: as §8; assay type: functional; in short: as §2
NCI-H322M = experiment: as §8; assay type: functional; in short: as §2
HOP-62 = experiment: as §8; assay type: functional; in short: as §2
SK-MEL-5 = experiment: (§9) In vitro anti tumor activity against human melanoma cell lines was determined; assay type: functional; in short: as §2
M14 = experiment: as §9; assay type: functional; in short: as §2
UACC-257 = experiment: as §9; assay type: functional; in short: as §2
SK-MEL-28 = experiment: as §9; assay type: functional; in short: as §2
Malme-3M = experiment: as §9; assay type: functional; in short: as §2
M19-MEL = experiment: as §9; assay type: functional; in short: as §2
SK-MEL-2 = experiment: as §9; assay type: functional; in short: as §2
UACC-62 = experiment: as §9; assay type: functional; in short: as §2
LOX IMVI = experiment: as §9; assay type: functional; in short: as §2
KB [6] = experiment: 50% reduction in the number of KB V20C resistant variant; assay type: functional, Homo sapiens; settings: Homo sapiens, KB; read-out: ID50 (the source's name); in short: as §3
DMS-273 = experiment: (§10) In vitro anti tumor activity against human tumor small cell lung cancer cell lines was determined; assay type: functional; in short: as §2
DMS-114 = experiment: as §10; assay type: functional; in short: as §2
NCI-H23 = experiment: as §8; settings: NCI-H23, read-out: Log GI50 (converted)
KB [7] = experiment: Cytotoxicity against KB cells after a 3 day incubation; assay type: functional, Homo sapiens; settings: Homo sapiens, KB, 72 h; read-out: ID50 (the source's name); in short: as §3
KM12 = experiment: (§11) In vitro anti tumor activity against human colon tumor cell lines was determined; assay type: functional; in short: as §2
DLD-1 = experiment: as §11; assay type: functional; in short: as §2
HCC 2998 = experiment: as §11; assay type: functional; in short: as §2
HCT-15 = experiment: as §11; assay type: functional; in short: as §2
HCT-116 = experiment: as §11; assay type: functional; in short: as §2
SW-620 = experiment: as §11; assay type: functional; in short: as §2
HT-29 = experiment: as §11; assay type: functional; in short: as §2
COLO 205 = experiment: as §11; assay type: functional; in short: as §2
KM-20L2 = experiment: as §11; assay type: functional; in short: as §2
[8] = target: DNA topoisomerase II (Homo sapiens) (UniProt P11388+Q02880); experiment: 50% inhibition of human DNA topoisomerase II; assay type: protein assay
Tumor Cell line [9] = experiment: Drug concentration required to cause 50% cell death; assay type: functional, Homo sapiens; settings: Homo sapiens, Tumor Cell line
In short: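 NCI in vitro panel of 54 human tumor cell lines from eight cancer types, mostly seeded at 20 000 cells/well and preincubated 24 h without drug. Five 10-fold dilutions were then added for a further 48 h. Cells were fixed in situ and stained with sulforhodamine B, and bound dye was read spectrophotometrically. LC50 (−50% growth versus control) was taken from five-point dose-response curves and reported as the log10 mean-graph midpoint across lines.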

Nucleic Acid = experiment: Percentage inhibition of cellular protein-DNA complex formation; assay type: functional; settings: Homo sapiens
Tumor Cell line [10] = experiment: Inhibition of human tumor cell growth; assay type: functional; in short: as §6

SMILES: COc1cc([C@@H]2c3cc4c(cc3[C@@H](NC3CCN(Cc5ccccc5)CC3)[C@H]3COC(=O)[C@H]23)OCO4)cc(OC)c1O
- GI50 (RPMI-8226): 53.7 nM
- GI50 (K562): 123 nM
- GI50 (HL-60): 13.8 nM
- GI50 (CCRF-CEM): 22.4 nM
- GI50 (SR): 10 nM
- GI50 (MOLT-4): < 10 nM
- IC50 (KB [1]): 24 nM
- IC50 (KB [2]): 97.5 nM
- GI50 (IGROV-1): 38.9 nM
- GI50 (OVCAR-3): 302 nM
- GI50 (OVCAR-8): 97.7 nM
- GI50 (SK-OV-3): 53.7 nM
- GI50 (OVCAR-4): 1120 nM
- GI50 (786-0): 33.1 nM
- GI50 (SN12C): 39.8 nM
- GI50 (RXF 393): 398 nM
- GI50 (ACHN): 18.2 nM
- GI50 (TK-10): 195 nM
- GI50 (CAKI-1): 275 nM
- GI50 (UO-31): 87.1 nM
- GI50 (Tumor Cell line [3]; Homo sapiens, Tumor Cell line): 87.1 nM
- GI50 [4]: 87.1 nM
- GI50 (SNB-78): 933 nM
- GI50 (SNB-75): 219 nM
- GI50 (SF-268): 129 nM
- GI50 (U-251): 26.3 nM
- GI50 (XF498): 132 nM
- GI50 (SNB-19): 93.3 nM
- GI50 (SF-539): 53.7 nM
- GI50 (SF-295): 36.3 nM
- TGI (Tumor Cell line [5]): 525 nM
- GI50 (HOP-92): 25.7 nM
- GI50 (EKVX): 776 nM
- GI50 (LXFL 529): 437 nM
- GI50 (NCI-H522): 83.2 nM
- GI50 (A549): 13.8 nM
- GI50 (NCI-H460): < 10 nM
- GI50 (NCI-H226): 11 nM
- GI50 (NCI-H322M): 1070 nM
- GI50 (HOP-62): 26.9 nM
- GI50 (SK-MEL-5): 74.1 nM
- GI50 (M14): 47.9 nM
- GI50 (UACC-257): 257 nM
- GI50 (SK-MEL-28): 324 nM
- GI50 (Malme-3M): 112 nM
- GI50 (M19-MEL): 204 nM
- GI50 (SK-MEL-2): 240 nM
- GI50 (UACC-62): 36.3 nM
- GI50 (LOX IMVI): 34.7 nM
- IC50 (KB [6]): 21.5 nM
- GI50 (DMS-273): 21.9 nM
- GI50 (DMS-114): 64.6 nM
- GI50 (NCI-H23): 40.7 nM
- IC50 (KB [7]): 21 nM
- GI50 (KM12): 204 nM
- GI50 (DLD-1): 427 nM
- GI50 (HCC 2998): 174 nM
- GI50 (HCT-15): 123 nM
- GI50 (HCT-116): 151 nM
- GI50 (SW-620): 75.9 nM
- GI50 (HT-29): 138 nM
- GI50 (COLO 205): 178 nM
- GI50 (KM-20L2): 204 nM

SMILES: CCOC(=O)CC[C@H](NC(=O)c1ccc(N[C@@H]2c3cc4c(cc3[C@@H](c3cc(OC)c(O)c(OC)c3)[C@H]3C(=O)OC[C@@H]32)OCO4)cc1)C(=O)OCC
- ID50 [8]: 100000 nM
- GI50 (Tumor Cell line [3]; Homo sapiens, Tumor Cell line): 50.1 nM
- TGI (Tumor Cell line [5]; Homo sapiens, Tumor Cell line): 339 nM
- LC50 (Tumor Cell line [9]): 2880 nM
- IC50 (KB [7]): < 400 nM
- Complex formation (Nucleic Acid): 83%

SMILES: CCOC(=O)N1CCC(N[C@@H]2c3cc4c(cc3[C@@H](c3cc(OC)c(O)c(OC)c3)[C@H]3C(=O)OC[C@@H]32)OCO4)CC1
- ID50 [8]: 25000 nM

SMILES: COc1cc([C@@H]2c3cc4c(cc3[C@@H](Nc3ccc(C(=O)O)cc3)[C@H]3COC(=O)[C@H]23)OCO4)cc(OC)c1O
- GI50 (Tumor Cell line [3]): 12900 nM
- TGI (Tumor Cell line [5]): 52500 nM

SMILES: COc1cc([C@@H]2c3cc4c(cc3[C@@H](O[C@@H]3O[C@@H]5CO[C@@H](C)O[C@H]5[C@H](O)[C@H]3O)[C@H]3COC(=O)[C@H]23)OCO4)cc(OC)c1O [ETOPOSIDE]
- IC50 (KB [1]): 320 nM
- IC50 (KB [2]): 18000 nM
- IC50 (KB [6]): 2300 nM
- IC50 (KB [7]): 200 nM
- Complex formation (Nucleic Acid): 100%
- GI50 (Tumor Cell line [10]): 83200 nM
